Test results reported in PMC2745083 (Neuropharmacology, 2009).

Legend:
LogD determination = type: physicochemical; details: octanol/phosphate buffer, pH 7.4
Summary of the method: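 Formulated [11C]-labeled test compound was partitioned between octanol and phosphate buffer (pH 7.4), vortexed 2 min and centrifuged 2 min. Both layers were sampled. The octanol layer was serially transferred to fresh octanol/buffer and the procedure repeated, giving six sample sets. Radioactivity was measured in a well counter. logD = log(decay-corrected octanol activity × 10 / decay-corrected buffer activity).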

[1] = Plasma protein binding assay; type: in vitro ADME; details: baboon
Summary of the method: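 Formulated [11C]-labeled test compound was incubated 10 min at room temperature in baboon plasma pooled from at least 4 animals. Total activity was sampled, then plasma was ultrafiltered through a Centrifree device (10 min centrifugation) and the filtrate counted. %unbound = Aunbound × 100 / total activity.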

[2] = Brain homogenate analysis for parent compound after i.p. injection; type: in vivo, Sprague Dawley rats; details: rat, ~65 min post injection
Summary of the method: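 Male Sprague Dawley rats (7–8 weeks) under isoflurane/oxygen got the [11C]-labeled test compound i.p. via a butterfly catheter with a saline rinse (3.0 ± 0.4 mCi), followed by 60 min dynamic PET. Animals were decapitated and brains homogenized in water. The homogenate was precipitated with cold acetonitrile, vortexed and centrifuged (2000 rcf, 2 min). The supernatant was spiked with standard, γ-counted and run on HPLC; the co-eluting fraction was counted as a decay-corrected ratio to initial homogenate radioactivity.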

[3] = [acetyl-11C]-SA from published data; ref Hooker et al., 2008; cited from earlier work
[4] = [acetyl-11C]-SA from published data; ref Hooker et al., 2008; cited from earlier work; remark: listed apart in the source
[5] = test system: permeability glycoprotein (P-gp); details: ref Teksin et al., 2009; cited from earlier work
[6] = not given; remark: listed apart in the source
[7] = in vivo, 10 mg/kg; cited from earlier work
[8] = baboon, i.v., acetyl-labeled SA, previous study; ref Hooker, 2008; cited from earlier work
[9] = female, baboon (Papio anubis), in vivo, iv

Structure (SMILES)	logD (LogD determination)	fraction unbound at 10 min [1]	proportion of parent compound remaining in brain homogenate [2] [%]	proportion of parent remaining in brain homogenate, fold higher than [11C]-SA [2] [fold]	plasma radioactivity that was parent compound [9] [%]	Plasma Protein Binding (% unbound) [3]	LogD (pH 7.4) [4]	efflux by permeability glycoprotein (P-gp) [5]	maximum average concentration in the brain ([6]; baboon, bolus intravenous administration, whole brain ROI) [% ID/cm^3]	brain radioactivity at 60 min after injection (cleared to) ([6]; baboon, i.v., labeled at the methyl ester) [%]	antinociception after 30 minutes [7]	residual radioactivity in brain at 60 min after injection [8] [% ID/cm^3]	time to be metabolized to ~50% in plasma (baboon plasma after i.v. injection)	lower average maximum brain concentration relative to [11C]-SA [6, 9]	time of peak brain concentration [6, 9] [s]	time to clear to half of maximum brain concentration [6, 9] [min]
CCOCO[C@H]1C[C@@H](C(=O)OC)[C@]2(C)CC[C@H]3C(=O)O[C@H](c4ccoc4)C[C@]3(C)[C@H]2C1=O [EOM-SB]	2.46 ± 0.01	0.234	14	~3	~50											
COC(=O)[C@@H]1C[C@H](OC(C)=O)C(=O)[C@H]2[C@@]1(C)CC[C@H]1C(=O)O[C@H](c3ccoc3)C[C@]21C [SA, Salvinorin A]						16.1 % (n = 2)	2.34 ± 0.09 (n = 4)	efflux	0.015	0.001	no detectable antinociception	0.004	under 5 min			
COC(=O)[C@@H]1C[C@H](O)C(=O)[C@H]2[C@@]1(C)CC[C@H]1C(=O)O[C@H](c3ccoc3)C[C@]21C [SB, Salvinorin B]	1.5	0.473												approximately 20%	70	6.0
